ChEMBL document CHEMBL4152279, “Synthesis, cytotoxic evaluation and target identification of thieno[2,3-d]pyrimidine derivatives with a dithiocarbamate side chain at C2 position” (Eur J Med Chem, 2018)
Activity calls are given as the source filed them. The calls are words filed in the database; no cut-off is given here.

Experiments:
A549 [1] = test: Induction of DNA damage in human A549 cells assessed as increase in CHK1 phosphorylation level at 2 uM after 2 hrs by immunoblot analysis; assay type: functional, cell-based
In short: (§1)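 A549 cells were treated for 2 h with DMSO as diluent. Total cell lysates were run on 12% SDS-PAGE and transferred to PVDF. Membranes were blocked in PBST with 5% BSA and immunoblotted for γ-H2AX and pS345 CHK1, with HRP secondary detection.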

A549 [2] = test: Induction of DNA damage in human A549 cells assessed as gamma-H2AX foci formation at 2 uM after 2 hrs by DAPI staining based immunofluorescence assay; assay type: functional, cell-based
In short: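 A549 cells were treated for 2 h with DMSO as diluent, then fixed. Cells were immunostained with a mouse monoclonal anti-γ-H2AX antibody, with DAPI as DNA counterstain, and γ-H2AX foci were scored by immunofluorescence.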

A549 [3] = test: Induction of DNA damage in human A549 cells assessed as increase in gamma-H2AX level at 2 uM after 2 hrs by immunoblot analysis; assay type: functional, cell-based; in short: as §1
A549 [4] = test: Antiproliferative activity against human A549 cells after 72 hrs by MTS assay; assay type: functional, cell-based; conditions: A549, 72 h
In short: (§2)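 MTS read-out (CellTiter 96 AQueous One) of proliferation in A549 or HCT-116 cells grown in DMEM with 10% FBS at 37 °C, 5% CO2. Taxol-resistant A549 cells were exposed for 72 h. Compounds were screened at 30 μM versus vehicle, with ≥50% inhibition counted active. Actives were then tested over a concentration range for IC50. Triplicate wells, three independent experiments, mean ± SD.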

A549 [5] = test: Cell cycle arrest in human A549 cells assessed as accumulation at G2/M phase at 0.1 uM after 24 hrs by propidium iodide staining based flow cytometry (reference value: 20.95 +/- 0.8%); assay type: functional
A549 [6] = test: Cell cycle arrest in human A549 cells assessed as accumulation at G0/G1 phase at 0.1 uM after 24 hrs by propidium iodide staining based flow cytometry (reference value: 46.39 +/- 1.75%); assay type: functional
A549 [7] = test: Cell cycle arrest in human A549 cells assessed as accumulation at S phase at 0.1 uM after 24 hrs by propidium iodide staining based flow cytometry (reference value: 32.37 +/- 1.23%); assay type: functional
A549 [8] = test: Cell cycle arrest in human A549 cells assessed as accumulation at G2/M phase at 1.5 times cytotoxic IC50 after 24 hrs by propidium iodide staining based flow cytometry (reference value: 20.95 +/- 0.8%); assay type: functional
A549 [9] = test: Cell cycle arrest in human A549 cells assessed as accumulation at G0/G1 phase at 1.5 times cytotoxic IC50 after 24 hrs by propidium iodide staining based flow cytometry (reference value: 46.39 +/- 1.75%); assay type: functional
A549 [10] = test: Induction of DNA damage in human A549 cells assessed as increase in gamma-H2AX level after 12 hrs by immunoblot analysis; assay type: functional, cell-based
In short: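 A549 cells treated for 12 h, with DMSO as diluent; camptothecin at 2 μM for 2 h served as positive control. Total cell lysates were immunoblotted for γ-H2AX (Ser139 phosphorylated H2AX) and pS345 CHK1. Immunofluorescence for γ-H2AX foci with DAPI counterstain was run in parallel.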

HeLa = test: Cytotoxicity against human HeLa cells at 30 uM by MTS assay; assay type: functional, cell-based
A549 [11] = test: Cell cycle arrest in human A549 cells assessed as accumulation at G0/G1 phase at cytotoxic IC50 after 24 hrs by propidium iodide staining based flow cytometry (reference value: 46.39 +/- 1.75%); assay type: functional
A549 [12] = test: Cytotoxicity against human A549 cells at 30 uM by MTS assay relative to control; assay type: functional; in short: as §2
Sus scrofa [13] = organism: Sus scrofa; test: Inhibition of porcine tubulin polymerization after 60 mins by spectrometric method
In short: (§3)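 Purified tubulin was incubated at 37 °C with compound at 5, 10 or 20 μM, with DMSO as vehicle. Polymerization was followed as the rise in absorbance at 340 nm over 60 min. Taxol (10 μM) and nocodazole (10 μM) served as controls. Three independent experiments were run.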

A549 [14] = test: Activation of spindle assembly checkpoint in human A549 cells assessed as increase in BubR1 phosphorylation at cytotoxic IC50 after 6 to 24 hrs by immunoblot analysis; assay type: functional, cell-based
A549 [15] = test: Cell cycle arrest in human A549 cells assessed as accumulation at S phase at 0.5 times cytotoxic IC50 after 24 hrs by propidium iodide staining based flow cytometry (reference value: 32.37 +/- 1.23%); assay type: functional
A549 [16] = test: Cell cycle arrest in human A549 cells assessed as accumulation at G0/G1 phase at 0.5 times cytotoxic IC50 after 24 hrs by propidium iodide staining based flow cytometry (reference value: 46.39 +/- 1.75%); assay type: functional
A549 [17] = test: Activation of spindle assembly checkpoint in human A549 cells assessed as cells positive for histone H3 phosphorylation at Ser10 residue by measuring mitotic cell population at cytotoxic IC50 after 16 hrs by propidium iodide staining based flow cytometry (reference value: 6.9%); assay type: functional
A549 [18] = test: Activation of spindle assembly checkpoint in human A549 cells assessed as mitotic index by measuring cells positive for histone H3 phosphorylation at Ser10 residue at cytotoxic IC50 after 4 hrs by FITC staining based immunofluorescence assay (reference value: 3.3 +/- 0.17); assay type: functional
HCT-116 [19] = test: Cytotoxicity against human HCT116 cells by MTS assay; assay type: functional, cell-based; in short: as §2
A549 [20] = test: Cell cycle arrest in human A549 cells assessed as accumulation at G2/M phase after 24 hrs by propidium iodide staining based flow cytometry; assay type: functional
A549 [21] = test: Cytotoxicity against human A549 cells by MTS assay; assay type: functional, cell-based; in short: as §2
A549 [22] = test: Activation of spindle assembly checkpoint in human A549 cells assessed as cells positive for histone H3 phosphorylation at Ser10 residue by measuring mitotic cell population at cytotoxic IC50 after 4 hrs by propidium iodide staining based flow cytometry (reference value: 6.9%); assay type: functional
MCF7 = test: Cytotoxicity against human MCF7 cells at 30 uM by MTS assay; assay type: functional, cell-based
HCT-116 [23] = test: Cytotoxicity against human HCT116 cells at 30 uM by MTS assay relative to control; assay type: functional; in short: as §2
A549 [24] = test: Activation of spindle assembly checkpoint in human A549 cells assessed as mitotic index by measuring cells positive for histone H3 phosphorylation at Ser10 residue at cytotoxic IC50 after 16 hrs by FITC staining based immunofluorescence assay (reference value: 3.23 +/- 0.15); assay type: functional
A549 [25] = test: Cell cycle arrest in human A549 cells assessed as accumulation at G2/M phase at cytotoxic IC50 after 24 hrs by propidium iodide staining based flow cytometry (reference value: 20.95 +/- 0.8%); assay type: functional
HT-29 = test: Cytotoxicity against human HT-29 cells at 30 uM by MTS assay; assay type: functional, cell-based
A549 [26] = test: Induction of DNA damage in human A549 cells assessed as gamma-H2AX foci formation after 12 hrs by DAPI staining based immunofluorescence assay; assay type: functional, cell-based
In short: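 A549 cells treated 12 h, with camptothecin (2 μM, 2 h) and DMSO as comparators. Cells fixed and immunostained with mouse monoclonal anti-γ-H2AX, nuclei counterstained with DAPI, foci examined by immunofluorescence.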

A549 [27] = test: Activation of spindle assembly checkpoint in human A549 cells assessed as mitotic index by measuring cells positive for histone H3 phosphorylation at Ser10 residue at cytotoxic IC50 after 8 hrs by FITC staining based immunofluorescence assay (reference value: 3.17 +/- 0.15); assay type: functional
A549 [28] = test: Activation of spindle assembly checkpoint in human A549 cells assessed as increase in histone H3 phosphorylation at Ser10 residue at cytotoxic IC50 after 12 to 24 hrs by immunoblot analysis; assay type: functional, cell-based
A549 [29] = test: Induction of DNA damage in human A549 cells assessed as increase in CHK1 phosphorylation level after 12 hrs by immunoblot analysis; assay type: functional, cell-based
In short: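 A549 cells treated 12 h, with camptothecin (2 μM, 2 h) and DMSO as comparators. Total lysates immunoblotted for γ-H2AX and pS345 CHK1.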

A549 [30] = test: Activation of spindle assembly checkpoint in human A549 cells assessed as mitotic index by measuring cells positive for histone H3 phosphorylation at Ser10 residue at cytotoxic IC50 after 2 hrs by FITC staining based immunofluorescence assay (reference value: 2.67 +/- 0.21); assay type: functional
A549 [31] = test: Activation of spindle assembly checkpoint in human A549 cells assessed as cells positive for histone H3 phosphorylation at Ser10 residue by measuring mitotic cell population at cytotoxic IC50 after 8 hrs by propidium iodide staining based flow cytometry (reference value: 6.9%); assay type: functional
A549 [32] = test: Cell cycle arrest in human A549 cells assessed as accumulation at S phase at cytotoxic IC50 after 24 hrs by propidium iodide staining based flow cytometry (reference value: 32.37 +/- 1.23%); assay type: functional
A549 [33] = test: Activation of spindle assembly checkpoint in human A549 cells assessed as cells positive for histone H3 phosphorylation at Ser10 residue by measuring mitotic cell population at cytotoxic IC50 after 2 hrs by propidium iodide staining based flow cytometry (reference value: 6.9%); assay type: functional
A549 [34] = test: Cell cycle arrest in human A549 cells assessed as accumulation at G2/M phase at 0.5 times cytotoxic IC50 after 24 hrs by propidium iodide staining based flow cytometry (reference value: 20.95 +/- 0.8%); assay type: functional
A549 [35] = test: Cell cycle arrest in human A549 cells assessed as accumulation at S phase at 1.5 times cytotoxic IC50 after 24 hrs by propidium iodide staining based flow cytometry (reference value: 32.37 +/- 1.23%); assay type: functional
MDA-MB-231 = test: Cytotoxicity against human MDA-MB-231 cells at 30 uM by MTS assay; assay type: functional, cell-based
A549 [36] = test: Activation of spindle assembly checkpoint in human A549 cells assessed as mitotic index by measuring cells positive for histone H3 phosphorylation at Ser10 residue at 340 nM after 8 hrs by FITC staining based immunofluorescence assay (reference value: 3.17 +/- 0.15); assay type: functional
Sus scrofa [37] = organism: Sus scrofa; test: Inhibition of porcine tubulin polymerization at 10 uM after 60 mins by spectrometric method; in short: as §3
A549 [38] = test: Activation of spindle assembly checkpoint in human A549 cells assessed as mitotic index by measuring cells positive for histone H3 phosphorylation at Ser10 residue at 340 nM after 16 hrs by FITC staining based immunofluorescence assay (reference value: 3.23 +/- 0.15); assay type: functional
A549 [39] = test: Activation of spindle assembly checkpoint in human A549 cells assessed as mitotic index by measuring cells positive for histone H3 phosphorylation at Ser10 residue at 340 nM after 2 hrs by FITC staining based immunofluorescence assay (reference value: 2.67 +/- 0.21); assay type: functional
A549 [40] = test: Activation of spindle assembly checkpoint in human A549 cells assessed as mitotic index by measuring cells positive for histone H3 phosphorylation at Ser10 residue at 340 nM after 4 hrs by FITC staining based immunofluorescence assay (reference value: 3.3 +/- 0.17); assay type: functional

## CC[C@@]1(O)C(=O)OCc2c1cc1n(c2=O)Cc2cc3ccccc3nc2-1
A549 [1]
  Activity: Active
A549 [2]
  Activity: Active
A549 [3]
  Activity: Active

## CC(=O)O[C@H]1C(=O)[C@@]2(C)[C@H]([C@H](OC(=O)c3ccccc3)[C@]3(O)C[C@H](OC(=O)[C@H](O)[C@@H](NC(=O)c4ccccc4)c4ccccc4)C(C)=C1C3(C)C)[C@]1(OC(C)=O)CO[C@@H]1C[C@@H]2O [PACLITAXEL]
A549 [4]
  IC50: > 30 µM
A549 [5]
  Activity: 74.17%
A549 [6]
  Activity: 5.86%
A549 [7]
  Activity: 24.56%

## Cc1cc2c(=O)[nH]c(CSC(=S)NCc3ccc(C#N)cc3)nc2s1
A549 [8]
  Activity: 61.89%
A549 [9]
  Activity: 17%
A549 [10]
  Activity: inactive
HeLa
  Activity: inactive
A549 [11]
  Activity: 24.24%
A549 [12]
  Activity: >=50%
Sus scrofa [13]
  inhibition: Dose-dependent effect
A549 [14]
  Activity: Active
A549 [15]
  Activity: 30.89%
A549 [4]
  IC50: 7.31 µM
A549 [16]
  Activity: 43.91%
A549 [17]
  Activity: 19.5%
A549 [18]
  Activity_index: 9.67
HCT-116 [19]
  IC50: 22.6 µM
A549 [20]
  Activity: Dose-dependent effect
A549 [21]
  IC50: 4.78 µM
A549 [22]
  Activity: 10.2%
MCF7
  Activity: inactive
HCT-116 [23]
  Activity: >=50%
A549 [24]
  Activity_index: 19.17
A549 [25]
  Activity: 55.74%
HT-29
  Activity: inactive
A549 [26]
  Activity: inactive
A549 [27]
  Activity_index: 15.6
A549 [28]
  Activity: Active
A549 [29]
  Activity: inactive
A549 [30]
  Activity_index: 6.63
A549 [31]
  Activity: 13.7%
A549 [32]
  Activity: 19.85%
A549 [33]
  Activity: 6.9%
A549 [34]
  Activity: 23.59%
A549 [35]
  Activity: 18.45%
MDA-MB-231
  Activity: inactive

## COC(=O)Nc1nc2cc(C(=O)c3cccs3)ccc2[nH]1 [NOCODAZOLE]
A549 [36]
  Activity_index: 28.57
Sus scrofa [37]
  inhibition: Active
A549 [38]
  Activity_index: 57.93
A549 [39]
  Activity_index: 9.83
A549 [40]
  Activity_index: 14.57
